From ChEMBL document CHEMBL4052637, “Discovery and Characterization of R/S-N-3-Cyanophenyl-N'-(6-tert-butoxycarbonylamino-3,4-dihydro-2,2-dimethyl-2H-1-benzopyran-4-yl)urea, a New Histone Deacetylase Class III Inhibitor Exerting Antiproliferative Activity against Cancer Cell Lines” (J Med Chem, 2017) come the findings set out here.

Molecules are shown by their SMILES. Calls of active or inactive are those of the source. No cut-off for these calls is given here.

The target in data set [1] is Histone deacetylase 8 (Homo sapiens) (UniProt Q9BY41). Kind of data set: Inhibition of recombinant human HDAC8 expressed in Escherichia coli at 0.1 to 100 uM using Fluor-de-Lys-HDAC8 as substrate after 15 mins by fluorescence assay.
Chain of Histone deacetylase 8 (Homo sapiens) (Q9BY41 whole entry): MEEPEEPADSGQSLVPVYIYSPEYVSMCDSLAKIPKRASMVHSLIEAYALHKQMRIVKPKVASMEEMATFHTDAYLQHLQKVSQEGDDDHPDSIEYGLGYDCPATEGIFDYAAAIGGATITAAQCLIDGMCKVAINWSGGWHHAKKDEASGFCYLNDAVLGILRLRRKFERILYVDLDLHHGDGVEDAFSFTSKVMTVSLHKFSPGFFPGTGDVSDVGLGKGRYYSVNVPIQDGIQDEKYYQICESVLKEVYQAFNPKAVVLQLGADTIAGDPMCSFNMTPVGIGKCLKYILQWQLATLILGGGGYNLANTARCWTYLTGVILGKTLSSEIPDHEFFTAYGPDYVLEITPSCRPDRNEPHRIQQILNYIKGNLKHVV
The subject of a further data set is MDA-MB-231. The data set can be described thus: Growth inhibition of human MDA-MB-231 cells after 48 hrs by SRB assay. It is filed as functional. The settings on record: MDA-MB-231, 48 h.
The test system of a further data set is SF-539. Kind of data set: Growth inhibition of human SF539 cells after 48 hrs by SRB assay. The class given is functional. As to conditions: SF-539, 48 h.
The next data set has as its system KB-HU. The data set can be described thus: Antiproliferative activity against human KB-HU cells overexpressing ribonucleotide reductase subunit 2 after 72 hrs by MTT assay. It is filed as functional, cell-based. The essentials: (§1)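 MTT assay: cells in RPMI 1640 with 10% heat-inactivated FCS at 37 °C and 5% CO2 were seeded 24 h before treatment. They were exposed 72 h to compound at 0.01–100 μM, with DMSO as solvent.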

Data set [2] concerns Hs 683. The data set can be described thus: Cell cycle arrest in human Hs683 cells assessed as accumulation at G1 phase at IC50 after 24 to 48 hrs by propidium iodide staining-based flow cytometry. The class given is functional. The essentials: (§2)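 Cells were exposed to compound at the IC50 for each line from the 72 h MTT assay, or to a reference HDAC inhibitor at 2 μM. Cell cycle distribution was analyzed after 24 and 48 h. Results are mean ± SD of three independent experiments, with p values against control cells.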
For orientation: A flow cytometer gives signals particle by particle.

A further data set has as its system HCT-116. Kind of data set: Antiproliferative activity against human HCT116 cells expressing wild type p53 after 72 hrs by MTT assay. The class given is functional, cell-based. The essentials:
as §1
In general terms: Tetrazolium dyes change colour on reduction, which living cells bring about.

Data set [3] concerns the target T1, NAD-dependent protein deacetylase sirtuin-2 (Homo sapiens) (UniProt Q8IXJ6).
T1 sequence (whole entry): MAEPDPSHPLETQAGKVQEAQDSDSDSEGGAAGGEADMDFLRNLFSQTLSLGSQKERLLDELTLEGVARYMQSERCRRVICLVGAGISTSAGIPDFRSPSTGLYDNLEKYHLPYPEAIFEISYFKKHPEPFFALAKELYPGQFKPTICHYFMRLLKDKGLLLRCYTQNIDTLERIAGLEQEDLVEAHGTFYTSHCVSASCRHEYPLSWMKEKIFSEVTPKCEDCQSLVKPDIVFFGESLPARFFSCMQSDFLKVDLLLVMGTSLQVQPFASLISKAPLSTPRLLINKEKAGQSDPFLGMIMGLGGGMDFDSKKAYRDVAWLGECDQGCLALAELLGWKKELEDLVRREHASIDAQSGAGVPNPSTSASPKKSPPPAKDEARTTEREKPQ
The data set can be described thus: Inhibition of SIRT2 in human U373 cells assessed as increase of alpha-tubulin acetylation after 8 hrs by Western blotting method. The class given is cell-based. For orientation: In western blotting, separated proteins are transferred to a membrane and probed.

The next data set relates to UACC-257. The data set can be described thus: Growth inhibition of human UACC257 cells after 48 hrs by SRB assay. It is filed as functional. As to conditions: UACC-257, 48 h.
Another data set concerns A498. The data set can be described thus: Growth inhibition of human A498 cells after 48 hrs by SRB assay. It is filed as functional. As to conditions: A498, 48 h.
Another data set concerns SN12C. Kind of data set: Growth inhibition of human SN12C cells after 48 hrs by SRB assay. It is filed as functional.
Data set [4] relates to Hs 683. The data set can be described thus: Induction of apoptosis in human Hs683 cells at 10 uM after 72 hrs by TUNEL method relative to control. It is filed as functional.
Another data set relates to NCI/ADR-RES. Kind of data set: Growth inhibition of human NCI-ADR-RES cells after 48 hrs by SRB assay. It is filed as functional.
The subject of another data set is HCC 2998. The data set can be described thus: Growth inhibition of human HCC2998 cells after 48 hrs by SRB assay. It is filed as functional. The settings on record: HCC 2998, 48 h.
In a further data set the test system is CCRF-CEM. Kind of data set: Growth inhibition of human CCRF-CEM cells after 48 hrs by SRB assay. It is filed as functional.
Data set [5] has as its system U-373MG ATCC. Kind of data set: Cell cycle arrest in human U373 cells assessed as accumulation at G2/M phase at 2 uM after 24 to 48 hrs by propidium iodide staining-based flow cytometry. It is filed as functional. The settings on record: 7.5 uM, in the assay text read “at 7.5 uM” for “at 2 uM”. A digest of the protocol: as §2
The species named for the next data set is Homo sapiens. The data set can be described thus: Inhibition of HDAC isolated from human K562 cells at 0.1 to 100 uM using Fluor-de-Lys as substrate after 15 mins by fluorescence assay.
In data set [6] the test system is U-373MG ATCC. Kind of data set: Inhibition of spheroid forming capacity of human U373 cells assessed as decrease in surface area of tumor spheroids at 5 to 10 uM treated for 24 hrs measured after 96 hrs by bright field microscopic method. The class given is functional, cell-based. A digest of the protocol: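 Spheroids formed from 1 × 10^3 cells in 25 μL. Cells were pretreated 24 h with compound then left untreated 96 h, or untreated spheroids were cultured 96 h with compound. Surface measured from bright-field images; volume in voxels from 3D plots after image segmentation. Mean ± SD of three independent experiments.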

For data set [7], the target named is T1, NAD-dependent protein deacetylase sirtuin-2 (Homo sapiens). Kind of data set: Inhibition of SIRT2 in human U373 cells assessed as increase of alpha-tubulin acetylation at 2.5 uM after 8 hrs by Western blotting method relative to control. The class given is cell-based.
The nature of data set [8]: Potency index, ratio of sirtinol IC50 to test compound IC50 for human U373 cells. It is filed as functional, U-373MG ATCC.
Data set [9] has as its target T2, NAD-dependent protein deacetylase sirtuin-1 (Homo sapiens) (UniProt Q96EB6).
T2 sequence (whole entry): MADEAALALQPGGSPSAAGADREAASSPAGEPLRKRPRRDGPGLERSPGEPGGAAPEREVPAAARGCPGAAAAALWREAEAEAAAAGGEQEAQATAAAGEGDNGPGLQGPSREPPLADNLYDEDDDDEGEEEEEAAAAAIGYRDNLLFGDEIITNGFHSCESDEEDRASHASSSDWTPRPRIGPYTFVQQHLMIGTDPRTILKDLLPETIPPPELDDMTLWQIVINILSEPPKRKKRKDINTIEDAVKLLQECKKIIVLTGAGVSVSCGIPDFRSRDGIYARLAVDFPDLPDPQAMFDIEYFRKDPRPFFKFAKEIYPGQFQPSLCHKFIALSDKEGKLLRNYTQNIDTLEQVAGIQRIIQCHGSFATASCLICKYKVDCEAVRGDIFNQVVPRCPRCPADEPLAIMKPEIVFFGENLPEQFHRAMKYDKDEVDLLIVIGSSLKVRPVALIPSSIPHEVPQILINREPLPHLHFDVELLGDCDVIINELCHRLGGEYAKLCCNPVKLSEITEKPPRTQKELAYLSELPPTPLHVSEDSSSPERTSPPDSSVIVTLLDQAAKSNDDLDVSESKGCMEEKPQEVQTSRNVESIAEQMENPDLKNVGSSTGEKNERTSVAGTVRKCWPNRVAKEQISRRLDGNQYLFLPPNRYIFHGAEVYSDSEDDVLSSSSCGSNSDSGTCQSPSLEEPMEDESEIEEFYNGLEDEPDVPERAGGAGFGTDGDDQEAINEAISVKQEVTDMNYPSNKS
Kind of data set: Inhibition of SIRT1 in human Hs683 cells assessed as increase of histone H4 acetylation at 10 to 25 after 8 to 24 hrs by Western blotting method. The class given is cell-based.

For a further data set, the system named is PBMC. The data set can be described thus: Cytotoxicity against human PBMC assessed as decrease in cell viability at 1 to 100 uM after 24 to 48 hrs. It is filed as cell-based.
The test system of a further data set is KB 3-1. Kind of data set: Antiproliferative activity against human KB-3-1 cells after 72 hrs by MTT assay. The class given is functional, cell-based. A digest of the protocol:
as §1

Data set [10] has as its target T2, NAD-dependent protein deacetylase sirtuin-1 (Homo sapiens). The data set can be described thus: Inhibition of SIRT1 in human U373 cells assessed as increase of histone H4 acetylation at 10 uM after 8 hrs by Western blotting method relative to control. It is filed as cell-based.

Take `CC(C)(C)OC(=O)Nc1ccc2c(c1)C(NC(=O)Nc1cccc(C#N)c1)CC(C)(C)O2` (stereo not drawn): the inhibition result (in [1]; in the data set filed under Homo sapiens) was “inactive” in each case. For the same molecule, the concentration for 50% growth inhibition (GI50) with MDA-MB-231 is 4.27 µM; in the data set on SF-539, 6.61 µM; in the data set on UACC-257, 0.871 µM; with A498, 7.08 µM; in the data set on SN12C it was 5.5 µM; in the data set with NCI/ADR-RES, 3.09 µM. In addition, the concentration for 50% growth inhibition (GI50) was 5.13 µM in the data set with HCC 2998 and 3.31 µM with CCRF-CEM. Besides, the result in the data set on KB-HU, in the data set on Hs 683 [2], in the data set on HCT-116, in the data set with U-373MG ATCC [5] and with KB 3-1 was Active. Also, in data set [3], the inhibition result is “Dose-dependent effect”. The Activity is 25% with Hs 683 [4] and “Non-Toxic” in the data set with PBMC. Moreover, the inhibition result (in the data set on U-373MG ATCC [6]; in [9]) was “Active” throughout. For the same molecule, the fold change (FC) was found to be 1.4 in data set [7] and 4.1 in [10]. In [8], the “Ratio IC50” value was 6.

In general, GI50 refers to the concentration that inhibits growth by half. A high value points to less potent growth inhibition.
